Target: T1, Adenosine receptor A2b (Homo sapiens) (UniProt P29275)
T1 sequence (whole entry): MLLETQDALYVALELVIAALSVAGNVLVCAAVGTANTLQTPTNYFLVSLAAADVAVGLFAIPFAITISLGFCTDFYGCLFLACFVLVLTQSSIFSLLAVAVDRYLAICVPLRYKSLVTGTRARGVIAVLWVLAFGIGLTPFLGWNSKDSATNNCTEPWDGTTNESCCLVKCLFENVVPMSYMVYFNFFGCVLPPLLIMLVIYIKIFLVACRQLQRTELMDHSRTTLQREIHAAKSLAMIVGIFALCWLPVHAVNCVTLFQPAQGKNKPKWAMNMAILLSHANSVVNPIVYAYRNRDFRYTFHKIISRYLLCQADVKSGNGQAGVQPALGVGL
Experiment: Agonist activity human adenosine A2B receptor expressed in CHO cells assessed as stimulation of adenylate cyclase relative to NECA
Assay type: functional, cell-based
In short: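 Stably transfected CHO cells; cAMP accumulation by enzyme immunoassay kit. Relative potency computed as pEC50(compound) minus pEC50(NECA) determined in the same publication.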

| SMILES | Activity |
| --- | --- |
| CCNC(=O)[C@H]1O[C@@H](n2cnc3c(NNC(=O)c4ccsc4)nc(Cl)nc32)[C@H](O)[C@@H]1O | -0.449 |
| CCCCC#Cc1nc(NC(C)C)c2ncn([C@@H]3O[C@H](CO)[C@@H](O)[C@H]3O)c2n1 | -1.62 |
| CCNC(=O)[C@H]1O[C@@H](n2cnc3c(Nc4ccc(OCC(=O)Nc5cc(OC)cc(OC)c5)cc4)ncnc32)[C@H](O)[C@@H]1O | 0.461 |
| Nc1nc(OCCc2c[nH]c3ccc(O)cc23)nc2c1ncn2[C@@H]1O[C@H](CO)[C@@H](O)[C@H]1O | -0.806 |
| CCNC(=O)[C@H]1O[C@@H](n2cnc3c(Nc4ccc(OCC(=O)Nc5ccc(I)cc5C(F)(F)F)cc4)ncnc32)[C@H](O)[C@@H]1O | 0.161 |
| O=S(=O)(O)c1ccc(Nc2ncnc3c2ncn3[C@@H]2O[C@H](CO)[C@@H](O)[C@H]2O)cc1 | -1.23 |
| Nc1nc(OCCc2c[nH]c3cc(Cl)ccc23)nc2c1ncn2[C@@H]1O[C@H](CO)[C@@H](O)[C@H]1O | -0.188 |
| CCNC(=O)[C@H]1O[C@@H](n2cnc3c(NNC(=O)c4ccco4)ncnc32)[C@H](O)[C@@H]1O | 0.29 |
| CCNC(=O)[C@H]1O[C@@H](n2cnc3c(N)nc(OCCc4c[nH]c5ccccc45)nc32)[C@H](O)[C@@H]1O | -0.849 |
| CCNC(=O)[C@H]1O[C@@H](n2cnc3c(NNC(=O)c4ccco4)nc(Cl)nc32)[C@H](O)[C@@H]1O | -0.118 |
| CCCCC#Cc1nc(NCC)c2ncn([C@@H]3O[C@H](CO)[C@@H](O)[C@H]3O)c2n1 | -1.62 |
| Nc1nc(OCCc2c[nH]c3ccc(I)cc23)nc2c1ncn2[C@@H]1O[C@H](CO)[C@@H](O)[C@H]1O | -1.13 |
| CCNC(=O)[C@H]1O[C@@H](n2cnc3c(NNC(=O)c4sccc4C)nc(Cl)nc32)[C@H](O)[C@@H]1O | -0.327 |
| CCNC(=O)[C@H]1O[C@@H](n2cnc3c(NNC(=O)c4cccs4)nc(Cl)nc32)[C@H](O)[C@@H]1O | -0.097 |
| CCNC(=O)[C@H]1O[C@@H](n2cnc3c(Nc4ccc(OCC(=O)NC5CCCCC5)cc4)ncnc32)[C@H](O)[C@@H]1O | -0.308 |
| CC(C)Nc1nc(C#C[C@H](O)c2ccccc2)nc2c1ncn2[C@@H]1O[C@H](CO)[C@@H](O)[C@H]1O | -0.569 |
| CCNC(=O)[C@H]1O[C@@H](n2cnc3c(NNC(=O)Cc4cccs4)nc(Cl)nc32)[C@H](O)[C@@H]1O | -0.576 |
| CCNC(=O)[C@H]1O[C@@H](n2cnc3c(Nc4ccc(OCC(=O)NCc5ccc(OC)cc5)cc4)ncnc32)[C@H](O)[C@@H]1O | -0.19 |
| CNc1nc(C#C[C@@H](O)c2ccccc2)nc2c1ncn2[C@@H]1O[C@H](CO)[C@@H](O)[C@H]1O | -0.035 |
| CCNC(=O)[C@H]1O[C@@H](n2cnc3c(NNC(=O)c4ccc(C)[nH]4)nc(Cl)nc32)[C@H](O)[C@@H]1O | -0.039 |
| COc1ccc2[nH]cc(CCOc3nc(N)c4ncn([C@@H]5O[C@H](CO)[C@@H](O)[C@H]5O)c4n3)c2c1 | -0.951 |
| CCNC(=O)[C@H]1O[C@@H](n2cnc3c(N)nc(C#C[C@H](O)c4ccccc4)nc32)[C@H](O)[C@@H]1O | 0 |
| CCNc1nc(C#C[C@@H](O)c2ccccc2)nc2c1ncn2[C@@H]1O[C@H](CO)[C@@H](O)[C@H]1O | 0.517 |
| CCNC(=O)[C@H]1O[C@@H](n2cnc3c(NNC(=O)c4ccc(C)o4)ncnc32)[C@H](O)[C@@H]1O | -0.152 |
| CCNC(=O)[C@H]1O[C@@H](n2cnc3c(Nc4ccc(OCC(=O)Nc5ccc(I)cc5)cc4)ncnc32)[C@H](O)[C@@H]1O | 0.71 |
| CCNC(=O)[C@H]1O[C@@H](n2cnc3c(N)ncnc32)[C@H](O)[C@@H]1O | 0 |
| Nc1nc(OCCc2ccccc2)nc2c1ncn2[C@@H]1O[C@H](CO)[C@@H](O)[C@H]1O | -1.4 |
| CCNC(=O)[C@H]1O[C@@H](n2cnc3c(Nc4ccc(OCC(=O)Nc5ccc(OC)cc5)cc4)ncnc32)[C@H](O)[C@@H]1O | 0.68 |

| SMILES | Activity |
| --- | --- |
| Nc1nc(OCCc2c[nH]c3ccccc23)nc2c1ncn2[C@@H]1O[C@H](CO)[C@@H](O)[C@H]1O | -0.33 |
| Nc1nc(OCCc2c[nH]c3ccc(Br)cc23)nc2c1ncn2[C@@H]1O[C@H](CO)[C@@H](O)[C@H]1O | -0.416 |
| Nc1ncnc2c1ncn2[C@@H]1O[C@H](C(=O)NC2CC2)[C@@H](O)[C@H]1O | -0.233 |
| CCNC(=O)[C@H]1O[C@@H](n2cnc3c(NNC(=O)c4ccc(Br)o4)ncnc32)[C@H](O)[C@@H]1O | -0.363 |
| CCNC[C@H]1O[C@@H](n2cnc3c(NC(=N)N)ncnc32)[C@H](O)[C@@H]1O | 0.41 |
| CCNC(=O)[C@H]1O[C@@H](n2cnc3c(NNC(=O)c4ccc[nH]4)nc(Cl)nc32)[C@H](O)[C@@H]1O | -0.351 |
| CCNc1nc(OCCc2c[nH]c3ccccc23)nc2c1ncn2[C@@H]1O[C@H](CO)[C@@H](O)[C@H]1O | -1.37 |
| Nc1nc(OCCc2c[nH]c3cc(Br)ccc23)nc2c1ncn2[C@@H]1O[C@H](CO)[C@@H](O)[C@H]1O | 0.0389 |
| CCCCC#Cc1nc(N)c2ncn([C@@H]3O[C@H](CO)[C@@H](O)[C@H]3O)c2n1 | -1.62 |
| Nc1nc(Cl)nc2c1ncn2[C@@H]1O[C@H](CO)[C@@H](O)[C@H]1O | -0.889 |
| CCNC(=O)[C@H]1O[C@@H](n2cnc3c(Nc4ccc(OCC(=O)Nc5ccc(Br)cc5)cc4)ncnc32)[C@H](O)[C@@H]1O | 1.17 |
| CCNC(=O)[C@H]1O[C@@H](n2cnc3c(Nc4ccc(OCC(=O)Nc5ccccc5)cc4)nc(Cl)nc32)[C@H](O)[C@@H]1O | 0.561 |
| CCCCC#Cc1nc(NC)c2ncn([C@@H]3O[C@H](CO)[C@@H](O)[C@H]3O)c2n1 | -1.62 |
| CCNC(=O)[C@H]1O[C@@H](n2cnc3c(N)nc(C#C[C@@H](O)c4ccccc4)nc32)[C@H](O)[C@@H]1O | 1.04 |
| CCNC(=O)[C@H]1O[C@@H](n2cnc3c(NC)ncnc32)[C@H](O)[C@@H]1O | -0.787 |
| Nc1nc(C#C[C@@H](O)c2ccccc2)nc2c1ncn2[C@@H]1O[C@H](CO)[C@@H](O)[C@H]1O | 0.416 |
| CCNc1nc(C#C[C@H](O)c2ccccc2)nc2c1ncn2[C@@H]1O[C@H](CO)[C@@H](O)[C@H]1O | -0.579 |
| Nc1nc(OCCc2cc[nH]c2)nc2c1ncn2[C@@H]1O[C@H](CO)[C@@H](O)[C@H]1O | -1.27 |
| CCNC(=O)[C@H]1O[C@@H](n2cnc3c(NNC(=O)c4ccc(C)s4)ncnc32)[C@H](O)[C@@H]1O | -0.232 |
| CCNC(=O)[C@H]1O[C@@H](n2cnc3c(Nc4ccc(OCC(=O)NCc5ccccc5)cc4)ncnc32)[C@H](O)[C@@H]1O | 0.014 |
| CCNC(=O)[C@H]1O[C@@H](n2cnc3c(Nc4ccc(OCC(=O)NC5CCCCC5)cc4)nc(Cl)nc32)[C@H](O)[C@@H]1O | -0.29 |
| CNc1nc(C#C[C@H](O)c2ccccc2)nc2c1ncn2[C@@H]1O[C@H](CO)[C@@H](O)[C@H]1O | -1.62 |
| Nc1nc(OCCc2cccs2)nc2c1ncn2[C@@H]1O[C@H](CO)[C@@H](O)[C@H]1O | -1.1 |
| CCNC(=O)[C@H]1O[C@@H](n2cnc3c(Nc4ccc(OCC(=O)Nc5ccccc5)cc4)ncnc32)[C@H](O)[C@@H]1O | 1.33 |
| Nc1nc(OCCc2c[nH]c3ccc(F)cc23)nc2c1ncn2[C@@H]1O[C@H](CO)[C@@H](O)[C@H]1O | -0.739 |
| CCNC(=O)[C@H]1O[C@@H](n2cnc3c(Nc4ccc(OCC(=O)NCc5ccccc5)cc4)nc(Cl)nc32)[C@H](O)[C@@H]1O | -0.053 |
| CCNC(=O)[C@H]1O[C@@H](n2cnc3c(Nc4ccc(OCC(=O)Nc5ccc(OC)cc5)cc4)nc(Cl)nc32)[C@H](O)[C@@H]1O | -0.366 |

Source: ChEMBL document CHEMBL1145544, “Probing distal regions of the A2B adenosine receptor by quantitative structure-activity relationship modeling of known and novel agonists” (J Med Chem, 2008)
